According to paper PMC3951244 (Bioorganic & medicinal chemistry letters, 2014):

Experiments:
CYP = CYP inhibition profile; format: in vitro ADME
GlyT1 = molecular target: T1, GlyT1 (Homo sapiens, UniProt P48067); experiment: Enzyme kinetics of [14C]-glycine transport; format: biochemical; settings: [14C]-glycine transport kinetics; 120 nM 12b in Fig. 3
T1 sequence (P48067 1-706): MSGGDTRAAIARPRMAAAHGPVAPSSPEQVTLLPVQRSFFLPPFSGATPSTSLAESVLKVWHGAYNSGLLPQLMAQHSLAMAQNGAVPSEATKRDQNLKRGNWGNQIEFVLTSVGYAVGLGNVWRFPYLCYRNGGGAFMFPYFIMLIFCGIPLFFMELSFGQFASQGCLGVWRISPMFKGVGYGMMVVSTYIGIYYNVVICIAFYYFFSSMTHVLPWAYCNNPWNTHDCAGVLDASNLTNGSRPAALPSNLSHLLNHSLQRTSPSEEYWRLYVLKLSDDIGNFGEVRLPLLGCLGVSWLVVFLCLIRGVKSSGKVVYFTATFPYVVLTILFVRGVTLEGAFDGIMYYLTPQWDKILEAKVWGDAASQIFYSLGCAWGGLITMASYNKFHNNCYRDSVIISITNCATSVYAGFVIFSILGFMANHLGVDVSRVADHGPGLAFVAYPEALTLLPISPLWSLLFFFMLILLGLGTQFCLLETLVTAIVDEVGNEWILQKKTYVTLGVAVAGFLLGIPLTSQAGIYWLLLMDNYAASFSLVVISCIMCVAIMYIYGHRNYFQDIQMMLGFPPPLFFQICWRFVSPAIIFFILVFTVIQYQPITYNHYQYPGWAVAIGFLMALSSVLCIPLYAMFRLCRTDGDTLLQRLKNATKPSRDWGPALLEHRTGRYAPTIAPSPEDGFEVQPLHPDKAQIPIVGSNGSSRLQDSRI
Method in brief: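 Saturation curves of [14C]-glycine transport were run with either vehicle or 120 nM test compound. Inhibition mode relative to glycine was assessed from an Eadie-Hoffstee plot of the transport data.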

Row | IC50 (CYP) [µM] | Mechanism of GlyT1 inhibition with respect to glycine (GlyT1) | Compound
1 | > 10 |  | Cn1cnc(S(=O)(=O)N2CC3CCC(NC(=O)c4ccc(Cl)cc4Cl)C3C2)c1 (stereo not drawn) [Compound 12a]
2 | > 10 |  | Cn1cnc(S(=O)(=O)N2CC(C(NC(=O)c3ccc(Cl)cc3Cl)c3ccccn3)C2)c1 (stereo not drawn) [Compound 27c]
3 |  | competitively inhibits | Cn1cnc(S(=O)(=O)N2CC3CCC(NC(=O)c4ccccc4C(F)(F)F)C3C2)c1 (stereo not drawn) [Compound 12b]
